# Legend:
# A2780 [1] = test: Cytotoxicity against ovarian carcinoma A2780 tumor cell lines; type: functional, cell-based, Homo sapiens
# Summary of the method: (§1)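 Cisplatin-sensitive A2780 cells and the A2780/cis resistant subline were exposed continuously for graded times (24, 48 and 72 h). IC50 was determined at each exposure time. The resistant subline had been derived by gradual cisplatin treatment.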
# A-427 = test: Cytotoxicity against lung carcinoma A427 tumor cell lines; type: functional, cell-based, Homo sapiens
# KG-1 = test: Cytotoxicity against chronic myelogenous leukemia KG-1 tumor cell lines; type: functional, cell-based, Homo sapiens
# K562 = test: Cytotoxicity against chronic myelogenous leukemia K562 tumor cell lines; type: functional, cell-based, Homo sapiens
# A2780 [2] = test: Cytotoxicity against ovarian carcinoma A2780/cis tumor cell lines; type: functional, cell-based, Homo sapiens; summary of the method: as §1
# HCT-116 = test: Cytotoxicity against colon cancer HCT116 tumor cell lines; type: functional, cell-based, Homo sapiens
# HBL-100 = test: Cytotoxicity against breast carcinoma HBL100 tumor cell lines; type: functional, cell-based, Homo sapiens
# MCF7 = test: Cytotoxicity against breast carcinoma MCF-7 tumor cell lines; type: functional, cell-based, Homo sapiens
# HT-29 [3] = test: Cytotoxicity against colon cancer HT-29 tumor cell lines; type: functional, cell-based, Homo sapiens
# ML-2 = test: Cytotoxicity against acute myelogenous leukemia ML-2 tumor cell lines; type: functional, cell-based, Homo sapiens
# A2780 [4] = test: Cytotoxicity against ovarian carcinoma A2780/cis90 tumor cell lines; type: functional, cell-based, Homo sapiens
# COR-L23 = test: Cytotoxicity against lung carcinoma COR-L23/CTR tumor cell lines; type: functional, cell-based, Homo sapiens
# HT-29 [5] = test: Cytotoxicity against colon cancer HT29N tumor cell lines; type: functional, cell-based, Homo sapiens
# B16 = test: Cytotoxicity against mouse melanoma B16 tumor cell lines; type: functional, cell-based
sequence,measurement,setting,value
CISPLATIN,IC50,A2780 [1],4 µM
same,IC50,A-427,63 µM
same,IC50,KG-1,48 µM
same,IC50,K562,> 80 µM
same,IC50,A2780 [2],40 µM
same,IC50,HCT-116,> 80 µM
same,IC50,HBL-100,63 µM
same,IC50,MCF7,71 µM
same,IC50,HT-29 [3],50 µM
same,IC50,ML-2,> 80 µM
same,IC50,A2780 [4],> 80 µM
same,IC50,COR-L23,> 80 µM
same,IC50,HT-29 [5],> 80 µM
same,IC50,B16,> 80 µM

# Source: ChEMBL document CHEMBL1148403, “Platinum(IV) complex with adamantylamine as nonleaving amine group: synthesis, characterization, and in vitro antitumor activity against a panel of cisplatin-resistant cancer cell lines” (J Med Chem, 2004)
